According to ChEMBL document CHEMBL4393672, “High affinity CXCR4 inhibitors generated by linking low affinity peptides” (Eur J Med Chem, 2019):
pIC50: −log10 of the molar value. Calls of active or inactive are those of the source. The calls are words filed in the database; no cut-off is given here. Residues, ends and D or L forms follow the SMILES beside them.

Tests used:
[1] = target: T1, C-X-C chemokine receptor type 4 (Homo sapiens, UniProt P61073); assay: Competitive binding affinity to CXCR4 receptor (unknown origin) expressed in CHO cells incubated for 40 mins by 12G5 antibody based fluorescence analysis; format: cell-based
T1 sequence (P61073 whole entry): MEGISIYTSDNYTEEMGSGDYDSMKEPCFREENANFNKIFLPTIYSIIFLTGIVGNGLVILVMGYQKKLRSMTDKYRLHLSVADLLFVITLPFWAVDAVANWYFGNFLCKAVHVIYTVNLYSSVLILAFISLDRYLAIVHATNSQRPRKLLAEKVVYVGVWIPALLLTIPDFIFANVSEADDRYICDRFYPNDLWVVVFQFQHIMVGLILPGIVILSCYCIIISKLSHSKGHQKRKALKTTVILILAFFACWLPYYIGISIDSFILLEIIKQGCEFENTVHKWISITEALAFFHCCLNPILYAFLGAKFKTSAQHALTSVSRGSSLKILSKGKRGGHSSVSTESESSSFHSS

[2] = target: T1, C-X-C chemokine receptor type 4; assay: Competitive binding affinity to CXCR4 in human SupT1 cells incubated for 40 mins by 12G5 antibody based fluorescence analysis; format: cell-based
[3] = tested on: Human immunodeficiency virus 1; assay: Antiviral activity against Human immunodeficiency virus 1 NL4-3 infected in human PBMC cells assessed as reduction in intracellular p24 level at 100 nM preincubated with cells 2 hrs followed by viral infection and measured after 24 hrs by ELISA; format: functional
Summary of the method: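 PBMCs from healthy donors (2.5×10^6 cells/mL) were exposed to compound for 2 h, washed, and infected with HIV-1 NL4-3 at MOI 0.02 for 2 h at 37°C. Cells were washed, resuspended in complete medium and incubated 24 h. Cells were then lysed with protease inhibitor, and intracellular p24 was quantified by ELISA.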

[4] = tested on: C-X-C chemokine receptor type 4 (Homo sapiens), P61073 [Y45A]; assay: Competitive binding affinity to CXCR4 Y45A mutant (unknown origin) expressed in CHO cells at 200 nM incubated for 30 mins by 12G5 antibody based fluorescence analysis; format: cell-based
C-X-C chemokine receptor type 4 (Homo sapiens), P61073 [Y45A], sequence (P61073 whole entry Y45A): as the sequence (P61073 whole entry) above, with Y45A counted along it
Summary of the method: (§1)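 Wild-type or mutant CXCR4 cells (5×10⁵/well) incubated with single 200 nM concentration in FACS buffer (0.5% BSA, 0.05% azide in PBS) plus 12G5 anti-CD184 antibody, 30 min on ice; washed, FITC anti-mouse IgG 30 min on ice; fluorescence 485ex/528em; duplicates, ≥3 independent experiments, normalized as percent of control.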

[5] = tested on: PBMC; assay: Cytotoxicity against HIV1 NL4-3 infected in human PBMC cells assessed as cell viability at 50 uM preincubated with cells for 2 hrs followed by viral infection for 2 hrs and measured after 5 days by CellTiter-Blue assay; format: cell-based; conditions: 120 h
Summary of the method: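 PBMCs were seeded at the anti-HIV assay densities and treated in parallel under the same X4 infection and compound exposure conditions. After 5 days at 37°C, viability was read by CellTiter-Blue fluorescence (560/590 nm). The top concentration tested was 50 μM.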

[6] = tested on: C-X-C chemokine receptor type 4 (Homo sapiens), P61073 [E288Q]; assay: Binding affinity to CXCR4 E288Q mutant (unknown origin) expresssed in CHO cells at 200 nM incubated for 30 mins by 12G5 antibody based fluorescence analysis; format: cell-based; summary of the method: as §1
C-X-C chemokine receptor type 4 (Homo sapiens), P61073 [E288Q], sequence (P61073 whole entry E288Q): as the sequence (P61073 whole entry) above, with E288Q counted along it

[7] = target: T1, C-X-C chemokine receptor type 4; assay: Antagonist activity at CXCR4 receptor in human SupT1 cells assessed as inhibition of SDF-1alpha-induced calcium release preincubated for 2 to 3 mins followed by SDF-1alpha addition by Fluo-4AM dye based fluorescence assay; format: functional, cell-based
Summary of the method: (§2)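 SupT1 cells loaded with Fluo-4AM (2 µM) plus probenecid (5 µM) for 30 min at 37°C in HBSS/20 mM HEPES, washed; 1×10⁶ cells/mL exposed to compound 2–3 min, then stimulated with 50 nM SDF-1α; fluorescence read at […]/510em.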

[8] = Stability of compound in 10% FBS assessed as compound remaining at 1mM after 1 hr by HPLC analysis relative to control; format: ADME, cell-free, Bos taurus, Serum; conditions: cattle, read-out: Stability
Summary of the method: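 Peptide dissolved at 1 mM in culture medium with 10% FBS, incubated at 37°C; samples taken over time and analysed by C18 HPLC, UV 220 nm; remaining peptide from peak intensity relative to original peak.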

[9] = tested on: C-X-C chemokine receptor type 4 (Homo sapiens), P61073 [Q200A]; assay: Binding affinity to CXCR4 Q200A mutant (unknown origin) expresssed in CHO cells at 200 nM incubated for 30 mins by 12G5 antibody based fluorescence analysis; format: cell-based
C-X-C chemokine receptor type 4 (Homo sapiens), P61073 [Q200A], sequence (P61073 whole entry Q200A): as the sequence (P61073 whole entry) above, with Q200A counted along it
Summary of the method: (§3)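 Mutational mapping in CHO cells expressing wild-type or mutant CXCR4, 5×10^5 cells/well. Cells were incubated with a single 200 nM peptide concentration plus 12G5 anti-CD184 antibody in FACS buffer on ice for 30 min. FITC anti-mouse IgG was then added for 30 min on ice. Fluorescence was read at 485/528 nm and normalized to control, in duplicate across at least three experiments.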

[10] = target: T1, C-X-C chemokine receptor type 4; assay: Inhibition of N-terminal flag-tagged CXCR4 (unknown origin) internalization expressed in CHO cells incubated for 45 mins and measured after 1 hr by FITC-labeled anti-flag antibody based fluorescence analysis
[11] = target: T1, C-X-C chemokine receptor type 4; assay: Antagonist activity at CXCR4 (unknown origin) expressed in CHO cells assessed as reduction in basal phosphorylated AKT expression at 50 uM incubated for 30 mins followed by measured after 5 mins by Western blot analysis; format: cell-based
[12] = tested on: C-X-C chemokine receptor type 4 (Homo sapiens), P61073 [V112A]; assay: Competitive binding affinity to CXCR4 V112A mutant (unknown origin) expresssed in CHO cells at 200 nM incubated for 30 mins by 12G5 antibody based fluorescence analysis; format: cell-based; summary of the method: as §3
C-X-C chemokine receptor type 4 (Homo sapiens), P61073 [V112A], sequence (P61073 whole entry V112A): as the sequence (P61073 whole entry) above, with V112A counted along it

[13] = target: T1, C-X-C chemokine receptor type 4; assay: Antagonist activity at CXCR4 (unknown origin) in CHO cells assessed as reduction in SDF-1alpha-induced Akt phosphorylation level at 50 uM incubated for 30 mins followed by SDF1-alpha addition measured after 5 mins by Western blot analysis; format: cell-based
Summary of the method: (§4)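 CXCR4-expressing CHO cells grown in DMEM with 10% FBS, seeded at 10^6 cells/well for 24 h, then moved to serum-free medium. Cells were pretreated with 50 μM peptide for 30 min, then stimulated with 12.5 nM SDF-1α for 5 min. Lysates were adjusted to 3 mg/mL, run on 12% SDS-PAGE and immunoblotted for phospho-AKT/ERK with ECL detection. Bands were quantified by densitometry as % control.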

[14] = tested on: C-X-C chemokine receptor type 4 (Homo sapiens), P61073 [W195A]; assay: Competitive binding affinity to CXCR4 W195A mutant (unknown origin) expresssed in CHO cells at 200 nM incubated for 30 mins by 12G5 antibody based fluorescence analysis; format: cell-based; summary of the method: as §1
C-X-C chemokine receptor type 4 (Homo sapiens), P61073 [W195A], sequence (P61073 whole entry W195A): as the sequence (P61073 whole entry) above, with W195A counted along it

[15] = tested on: Human immunodeficiency virus 1; assay: Antiviral activity against Human immunodeficiency virus 1 NL4-3 infected in human PBMC cells assessed as inhibition of extracellular p24 level preincubated with cells for 2 hrs followed by viral infection for 2 hrs and measured after 5 days by ELISA
[16] = tested on: C-X-C chemokine receptor type 4 (Homo sapiens), P61073 [D262N]; assay: Binding affinity to CXCR4 D262N mutant (unknown origin) expresssed in CHO cells at 200 nM incubated for 30 mins by 12G5 antibody based fluorescence analysis; format: cell-based; summary of the method: as §1
C-X-C chemokine receptor type 4 (Homo sapiens), P61073 [D262N], sequence (P61073 whole entry D262N): as the sequence (P61073 whole entry) above, with D262N counted along it

[17] = tested on: C-X-C chemokine receptor type 4 (Homo sapiens), P61073 [Y116A]; assay: Competitive binding affinity at CXCR4 Y116A mutant (unknown origin) expressed in CHO cells at 200 nM incubated for 30 mins by 12G5 antibody based fluorescence analysis; format: cell-based; summary of the method: as §1
C-X-C chemokine receptor type 4 (Homo sapiens), P61073 [Y116A], sequence (P61073 whole entry Y116A): as the sequence (P61073 whole entry) above, with Y116A counted along it

[18] = tested on: C-X-C chemokine receptor type 4 (Homo sapiens), P61073 [R30A]; assay: Binding affinity to CXCR4 R30A mutant (unknown origin) expresssed in CHO cells at 200 nM incubated for 30 mins by 12G5 antibody based fluorescence analysis; format: cell-based; summary of the method: as §3
C-X-C chemokine receptor type 4 (Homo sapiens), P61073 [R30A], sequence (P61073 whole entry R30A): as the sequence (P61073 whole entry) above, with R30A counted along it

[19] = target: T1, C-X-C chemokine receptor type 4; assay: Antagonist activity at CXCR4 receptor in human SupT1 cells assessed as inhibition of SDF-1alpha-induced calcium release at 1 uM preincubated for 2 to 3 mins followed by SDF-1alpha addition by Fluo-4AM dye based fluorescence assay relative to control; format: functional, cell-based; summary of the method: as §2
[20] = target: T1, C-X-C chemokine receptor type 4; assay: Antagonist activity at CXCR4 (unknown origin) in CHO cells assessed as reduction in SDF-1alpha-induced ERK phosphorylation level at 50 uM incubated for 30 mins followed by SDF1-alpha addition measured after 5 mins by Western blot analysis; format: cell-based; summary of the method: as §4
[21] = Stability of compound in water assessed as compound remaining at 1mM at 37 degC after 48 hrs by HPLC analysis relative to control; format: physicochemical; conditions: read-out: Stability
[22] = tested on: C-X-C chemokine receptor type 4 (Homo sapiens), P61073 [W94A]; assay: Competitive binding affinity at CXCR4 W94A mutant (unknown origin) expressed in CHO cells at 200 nM incubated for 30 mins by 12G5 antibody based fluorescence analysis; format: cell-based; summary of the method: as §1
C-X-C chemokine receptor type 4 (Homo sapiens), P61073 [W94A], sequence (P61073 whole entry W94A): as the sequence (P61073 whole entry) above, with W94A counted along it

## CC[C@H](C)[C@H](NC(=O)[C@H](CC(=O)O)NC(=O)CNC(=O)[C@H](CCCCN)NC(=O)[C@H](CCCNC(=N)N)NC(=O)[C@H](CCCCN)NC(=O)CCCCCN)C(=O)N[C@@H](CCCNC(=N)N)C(=O)N[C@@H](CCC(N)=O)C(=O)N[C@@H](C)C(=O)N[C@@H](Cc1cnc[nH]1)C(=O)N[C@@H](CS)C(N)=O (HELM PEPTIDE1{[NCCCCCC(=O)[*:2]].K.R.K.G.D.I.R.Q.A.H.C.[am]}$$$$V2.0)
[1]
  pIC50: < 4.30
[2]
  pIC50: < 4.30

## c1cc(CN2CCCNCCNCCCNCC2)ccc1CN1CCCNCCNCCCNCC1
[3]
  Activity: Active

## CC(C)C[C@@H](N)C(=O)NCC(=O)N[C@H](C)C(=O)N[C@H](CO)C(=O)N[C@H](Cc1c[nH]c2ccccc12)C(=O)N[C@H](Cc1cnc[nH]1)C(=O)N[C@H](CCCNC(=N)N)C(=O)N1CCC[C@@H]1C(=O)N[C@H](CC(=O)O)C(=O)N[C@H](CCCCN)C(=O)N[C@H](CS)C(=O)N[C@H](CS)C(=O)N[C@H](CC(C)C)C(=O)NCC(=O)N[C@H](Cc1ccc(O)cc1)C(=O)N[C@H](CCC(N)=O)C(=O)N[C@H](CCCCN)C(=O)N[C@H](CCCNC(=N)N)C(=O)N1CCC[C@@H]1C(=O)N[C@H](CC(C)C)C(=O)N1CCC[C@@H]1C(=O)NCCCCCC(=O)N[C@@H](CCCCN)C(=O)NCC(=O)N[C@@H](CC(C)C)C(=O)N[C@@H](CC(C)C)C(=O)NCC(=O)N[C@@H](CC(C)C)C(=O)N[C@@H](CO)C(=O)N[C@@H](CCCCN)C(N)=O
[2]
  pIC50: 6.83

## CC(C)C[C@@H](N)C(=O)NCC(=O)N[C@H](C)C(=O)N[C@H](CO)C(=O)N[C@H](Cc1c[nH]c2ccccc12)C(=O)N[C@H](Cc1cnc[nH]1)C(=O)N[C@H](CCCNC(=N)N)C(=O)N1CCC[C@@H]1C(=O)N[C@H](CC(=O)O)C(=O)N[C@H](CCCCN)C(=O)N[C@H](CCCCN)C(=O)N[C@H](CCCNC(=N)N)C(=O)NCCCCCC(=O)N[C@@H](CCCCN)C(=O)N[C@@H](CCCNC(=N)N)C(=O)N[C@@H](CCCCN)C(=O)N[C@H](C(=O)N[C@@H](CC(N)=O)C(=O)N[C@@H](CC(N)=O)C(=O)N[C@@H](CC(N)=O)C(=O)N1CCC[C@H]1C(=O)N[C@@H](CCCNC(=N)N)C(=O)N[C@H](C(=O)N[C@@H](CS)C(=O)O)[C@@H](C)O)[C@@H](C)O
[3]
  inhibition at 0.1 µM: 16%
[1]
  pIC50: 7.80
[2]
  pIC50: 7.85
[4]
  Activity: inactive
[5]
  Activity: Non-Toxic
[6]
  Activity: inactive
[7]
  inhibition: Dose-dependent effect
[8]
  remaining at 1 h, 1000 µM: 80%
[9]
  Activity: inactive
[10]
  Activity: inactive
[11]
  Activity: Active
[12]
  Activity: inactive
[13]
  Activity: Active
[14]
  Activity: inactive
[15]
  pIC50: 7.03
  inhibition: Dose-dependent effect
[16]
  Activity: inactive
[17]
  Activity: inactive
[18]
  Activity: Active
[19]
  inhibition: 100%
[20]
  Activity: Active
[21]
  remaining at 48 h, 1000 µM: 87%
[22]
  Activity: inactive
